ABCB1 block: blocks JC-1 efflux by human ABCB1 transporter; CCRF-Adr cells, flow cytometry; inhibition, % at 6.6 µM; actives 0.067% (n = 190,000); in the data active = inhibition above about 40%;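 also: higher value means more JC-1 retained so stronger ABCB1 efflux block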
Diaphorase act: diaphorase activation or chemical reduction counter-screen; Diaphorase/resazurin coupled assay, resorufin fluorescence, 16 min; stronger effect = higher value; 1 = vehicle wells, 0 = NADH-free wells; activation factor at 20 µM; actives 0.005% (n = 190,000); AID 1229;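 active = diaphorase activity raised at least twofold by the compound at 20 µM; inactive = activation factor below 2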
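Assay system: Purified diaphorase enzyme from Clostridium kluyveri | Amount: Enzyme 0.07 U/mL final | Dosing: Compound 20 µM once, DMSO 1% | Timing: 16 min reaction at room temperature | Detection: Fluorescence, excitation 544 nm and emission 590 nm | Evaluation: Higher resorufin formation from activation or reduction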
NCF1 inh: inhibitors of human p47phox binding | p47phox/p22phox peptide binding, fluorescence polarization, 2 h | actives 0.53% (n = 220,000) | AID 1274 | inhibition, % at 24.7 µM;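 active = inhibition above about 30%, limit read from the data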
Diaphorase inh: counter-screen for diaphorase-based assays: diaphorase inhibitors and chemical oxidizers. diaphorase resazurin-to-resorufin fluorescence, NADH, 16 min; bacterial (C. kluyveri) enzyme, not human. inhibition, % at 20 µM. actives 0.69% (n = 190,000);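 active = primary screen inhibition at 20 µM above a set limit, cut at about 50% in these data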
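material = Clostridium kluyveri diaphorase enzyme | amount = 0.14 U/mL diaphorase, enzyme working solution | schedule = incubation 16 min, room temperature | detection = fluorescence of resorufin formed from resazurin, Ex 544/Em 590 nm | benchmarks = positive control minus NADH, DMSO neutral control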
Efa HMGR inh: E. faecalis class II HMG-CoA reductase inhibition | purified E. faecalis HMGR, NADPH absorbance 340 nm kinetic | actives 0.41% (n = 190,000) | inhibition, % at 10 µM;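 active = inhibition above a set limit, the median over all tested compounds plus 3 SD, cut at about 9.5% in these data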;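 also: enzyme runs in reverse so mevalonate oxidation gives rising NADPH absorbance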
ABCG2 inh: blocks JC-1 efflux by human ABCG2 transporter. IgMXP3 cells, flow cytometry. AID 1325. inhibition, % at 6.6 µM. Q9UNQ0. actives 0.1% (n = 190,000);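 active = inhibition above 80%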
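material = IgMXP3 (ABCG2) plus far-red-tagged CCRF-Adr (ABCB1) cells | amount = 3 million cells/mL, equal mix of both lines | also added = JC-1 transporter substrate | dosing = one concentration, 6.6 µM final | schedule = 10 min at 25 °C | measured by = flow cytometric JC-1 green MFI at 530 nm | read-out basis = percent efflux inhibition, scaled nicardipine 100% to DMSO 0%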
Numbers stand for hits; i = inactive; nt = no result given; + = active, no number. An excerpt weighted towards active compounds, which were near 1.6% of everything screened.

SMILES	ABCB1 block	Diaphorase act	NCF1 inh	Diaphorase inh	Efa HMGR inh	ABCG2 inh
CC(=O)Nc1nc(=O)c2ccccc2s1	i	i	i	i	i	i
CCOc1ccc(CCNS(=O)(=O)c2cnc[nH]2)cc1OCC	i	i	61.9	i	i	i
CCc1nc(-c2ccccc2)c2ccccn12	i	i	i	i	i	i
COc1cc(C2CC(=O)N3CN(c4ccccc4C)CSC3=C2C#N)cc(OC)c1OC (stereo unspecified)	i	i	i	59	i	i
O=c1c2cc(N3CCOCC3)ccc2[nH]c(=S)n1CCCN1CCN(c2ccccc2F)CC1	53	i	i	i	i	i
S=C(Nc1ccc2nc(-c3ccccn3)c(-c3ccccn3)nc2c1)N1CCOCC1	i	i	i	51.4	i	i
c1ccc(-c2noc(CN3CCN(C(c4ccccc4)c4ccccc4)CC3)n2)cc1	i	i	i	i	i	i
O=[N+]([O-])c1ccc(Sc2ccccc2)nc1	nt	i	i	i	i	i
CC(C)C(=O)N(c1ccc2oc(=O)sc2c1)S(=O)(=O)c1cccs1	i	i	i	i	i	i
CCN1C(c2ccccc2)=C(c2ccccc2)S/C1=C/C=C1\SC(=S)N(C)C1=O	i	i	42.0	i	i	i
CC12CCC(C(=O)N(CSC(=S)N/N=C\c3ccccc3O)C1=O)C2(C)C (stereo unspecified)	i	i	i	57	9.9	i
O=C(CNCc1ccco1)Nc1ccc(N2CCCCCC2)cc1	i	i	i	i	11.0	i
O=C(O)c1cccc(NS(=O)(=O)c2ccc(Cl)c(C(=O)O)c2)c1	i	i	i	i	i	i
O=C(CS(=O)(=O)Cc1ccccc1)NCc1ccco1	i	i	i	i	9.8	i
CCOC(=O)c1c(C)n(-c2ccc(C)cc2)c2c(C(C(C)=O)C(=O)O)c(Br)c(O)c(O)c12 (stereo unspecified)	i	i	i	72	i	i
Cc1ccc(S(=O)(=O)NCC(=O)N/N=C/c2ccc(Cl)cc2)cc1	i	i	i	i	i	i
O=C(COC(=O)c1cc(S(=O)(=O)N2CCc3ccccc3C2)ccc1Cl)NCc1ccco1	i	i	i	51.8	i	i
CCOc1cc(N2CCOCC2)c(OCC)cc1NC(=O)c1cc(-c2ccco2)nc2ccccc12	i	i	30.2	i	i	i
O=C(Nc1ccc(N2CCOCC2)c(Cl)c1)c1ccc([N+](=O)[O-])o1	i	i	i	i	25.8	i
C/C(=N\NC(=O)c1cccc([N+](=O)[O-])c1)c1cccc(NC(=O)C2CC2)c1	i	i	i	i	i	i
CCOC(=O)C1=C(O)CSC1=Nc1ccccc1	i	i	i	i	i	i
CCOc1ccc(-c2[nH]ncc2Oc2ccccc2OC)c(O)c1	i	i	i	i	i	i
Cc1cc(-c2ccc(Cl)cc2)n2ncnc2n1	nt	nt	i	nt	nt	nt
COC(=O)COc1ccc(/C=N/NC(=O)c2ccc(N(Cc3ccccc3)S(C)(=O)=O)cc2)cc1	nt	i	55	i	i	i
c1ccc(N2OCC3Cn4c(nc5ccccc54)C32)cc1 (stereo unspecified)	nt	nt	i	nt	nt	nt
SMILES	ABCB1 block	Diaphorase act	NCF1 inh	Diaphorase inh	Efa HMGR inh	ABCG2 inh
Cn1c2ccccc2n2c(=O)cc(-c3ccccc3)c(C#N)c12	nt	nt	i	nt	nt	nt
COCCn1c(SCC(=O)N2CCCc3ccccc32)nc2ccccc2c1=O	i	i	68.2	i	i	i
Cc1cc(C)c2cc(C#N)c(SCC(=O)Nc3ccc4c(c3)OCO4)nc2c1	nt	nt	i	nt	nt	nt
Cc1nn(-c2ccccc2)c(N2CCCC2)c1/C=N/NC(=O)c1ccccc1O	i	i	i	i	i	i
Cn1ccnc1C(O)c1ccccc1 (stereo unspecified)	i	i	i	i	i	i
CC(=O)c1ccc(N2CCN(C(=O)c3ccc4c(Cl)c5c(nc4c3)CCCC5)CC2)cc1	i	i	i	i	i	i
CCN(CC)S(=O)(=O)c1ccc(N2CCOCC2)c(NC(=O)c2cc(-c3ccccn3)nc3ccccc23)c1	i	i	i	i	12.2	i
Cn1nc(N)c2c(-c3ccccc3)c(C#N)c(N)nc21	i	i	i	i	i	i
CCOC(=O)c1nn(-c2ccccc2F)c(C)c1C(C)=O	i	i	i	i	9.8	i
c1ccc(-c2nnc3ccc(N4CCC5(CC4)OCCO5)nn23)cc1	i	i	i	i	i	i
CC1(C)C(=O)C2(CCCCC2)C(=O)OC1c1cccn1-c1ccc([N+](=O)[O-])cc1 (stereo unspecified)	i	i	i	i	i	i
CCN1C(=O)/C(=C/C=C2/Sc3ccc4ccccc4c3N2CCO)SC1=S	i	i	i	i	i	i
CCN1C(=O)N(c2cccc3ccccc23)C(C)=CC1(C)C	i	i	i	i	i	i
Clc1ncnc2scc(-c3ccccc3)c12	i	i	i	i	i	i
CC1CCCCN1C(=O)CSc1nc2ccccc2n1CC(=O)N1CCc2ccccc21 (stereo unspecified)	i	i	i	i	i	i
COc1cc2c(-c3ccc(O)cc3)nc3c(c(C)nn3-c3ccccc3)c2cc1OC	i	i	34	i	i	i
CCCCC1=CC2=CC(=O)C(C)(OC(=O)CC)C(=O)C2=CN1CCc1ccccn1 (stereo unspecified)	nt	nt	i	nt	nt	nt
Cc1cc(C)c2[nH]c(=O)c(CN(Cc3ccc4c(c3)OCO4)Cc3nnnn3C3CCCC3)cc2c1	i	i	i	i	i	i
S=c1[nH]cnc2scc(-c3ccccc3)c12	i	i	i	64.1	i	i
O=[N+]([O-])c1ccc2[nH]nc(-c3ccccc3)c2c1	i	i	i	i	9.8	i
CCOC(=O)COc1ccc(S(=O)(=O)c2ccc(OCC(=O)OCC)cc2)cc1	i	i	i	i	i	i
C=CCNc1nc(SCC=C)nc2ccsc12	i	i	i	i	i	i
CC(=O)Nc1nc(CCN2C(=O)c3ccccc3C2=O)cs1	i	i	45	i	i	i
O=C(Nc1cccc(C(F)(F)F)c1)c1cccc(NS(=O)(=O)c2ccc(Br)c(C(=O)O)c2)c1	i	i	i	i	10.0	i
COc1ccc(F)cc1C(=O)C1CCCN(Cc2cccn2-c2cccnc2)C1 (stereo unspecified)	i	i	i	93.5	i	i
CCn1c(C)c(C(C)=O)c(N2CCCC2)nc1=S	i	i	i	57	i	i
O=C(NC1CCCCCC1)c1nc2ncccn2n1	i	i	i	i	i	i
CCOC(=O)C(CC)/C(C)=N/NC(=O)c1ccccc1[N+](=O)[O-] (stereo unspecified)	i	i	i	i	i	i

Screening data: PubChem BioAssay, several laboratories
